What was measured:
[1] = Partition coefficient (logP); assay type: physicochemical; conditions: octanol/water
Outline: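 Partitioning measured between n-octanol and water.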

[2] = Ability to inhibit the Mitochondrial cytochrome c Oxidase in isolated mitochondrial suspensions from R3230AC rat mammary adenocarcinomas; set-up: concentration or dose not given beside the values; conditions: concentration not given here
Outline: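 Mitochondria isolated from subcutaneously transplanted R3230AC tumors in female Fischer 344 rats and stored at -70 °C. They were diluted in sucrose/KCl buffer (pH 7.4) to give a 0.45-0.60/min absorbance change of cytochrome c at 550 nm. Dye (10 μM) was added for 5 min in the dark at room temperature, then mitochondria were pelleted and resuspended. Samples were matched by absorbance (~1.5 OD) and irradiated with 375–800 nm light. The initial inhibition rate was taken over the first 5 min of exposure.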

Row | SMILES | logP [1] | inhibition [2]
1 | CC(C)(C)C1=CC(=C/C=C/c2cc(C(C)(C)C)[se+]c(C(C)(C)C)c2)C=C(C(C)(C)C)[Se]1 | 1.92 | 4.2%
2 | CC(C)(C)C1=CC(=C/C=C/c2cc(C(C)(C)C)[se+]c(C(C)(C)C)c2)C=C(C(C)(C)C)O1 | – | 2.55%
3 | CC(C)(C)C1=CC(=C/C=C/c2cc(C(C)(C)C)[o+]c(C(C)(C)C)c2)C=C(C(C)(C)C)O1 | 2.51 | 0%
4 | CC(C)(C)C1=CC(=C/C=C/c2cc(C(C)(C)C)[s+]c(C(C)(C)C)c2)C=C(C(C)(C)C)S1 | 1.97 | 0.045%
5 | CC(C)(C)C1=CC(=C/C=C/c2cc(C(C)(C)C)[te+]c(C(C)(C)C)c2)C=C(C(C)(C)C)O1 | 2.41 | 10.9%
6 | CC(C)(C)C1=CC(=C/C=C/c2cc(C(C)(C)C)[s+]c(C(C)(C)C)c2)C=C(C(C)(C)C)O1 | – | 0.03%
7 | CC(C)(C)C1=CC(=C/C=C/c2cc(C(C)(C)C)[se+]c(C(C)(C)C)c2)C=C(C(C)(C)C)S1 | 2.39 | 4.05%
8 | CC(C)(C)C1=CC(=C/C=C/c2cc(C(C)(C)C)[te+]c(C(C)(C)C)c2)C=C(C(C)(C)C)[Te]1 | 2.02 | –
9 | CC(C)(C)C1=CC(=C/C=C/c2cc(C(C)(C)C)[te+]c(C(C)(C)C)c2)C=C(C(C)(C)C)[Se]1 | 2.41 | 3%

Reference: ChEMBL document CHEMBL1124734, “Chalcogenapyrylium dyes as photochemotherapeutic agents. 2. Tumor uptake, mitochondrial targeting, and singlet-oxygen-induced inhibition of cytochrome c oxidase” (J Med Chem, 1990)
